{"data": "Results pooled from the literature", "note": "Protocols differ between the studies behind these lines."}
{"SMILES": "CC1CCN(C(=O)/C=C/c2nn(CC3CCCC3)c3ncnc(N)c23)CC1", "target or system": "FLO-1", "assay": "cell growth or viability, resazurin", "setting": "5 days", "measurement": "EC50", "result": "> 30 µM"}
{"SMILES": "COC1=CC2=[N+](C)CCc3c[nH]c(c32)C1=O", "target or system": "Plasmodium falciparum", "assay": "parasite growth, SYBR Green", "system": "DD2", "setting": "blood stage", "measurement": "IC50", "result": "1.63 µM"}
{"SMILES": "O=C(/C=C/c1cn(Cc2cn(-c3ccnc4cc(Cl)ccc34)nn2)c2ccccc12)c1ccc(Cl)cc1Cl", "target or system": "Plasmodium falciparum", "assay": "parasite growth, SYBR Green", "system": "3D7", "setting": "5 µM, blood stage", "measurement": "inhibition", "result": "4.87%"}
{"SMILES": "O=C1C=C2NCCc3c[nH]c(c32)C1=O", "target or system": "Plasmodium falciparum", "assay": "parasite growth, SYBR Green", "system": "W2", "setting": "blood stage", "measurement": "IC50", "result": "25 µM"}
{"SMILES": "C=CC(=O)NC1CCN(c2ncc3ncnc(Nc4ccc(Oc5ccc6c(c5)ncn6C)c(C)c4)c3n2)CC1", "target or system": "SW900", "assay": "cell growth or viability", "measurement": "EC50", "result": "0.0463 µM"}
{"SMILES": "CNc1ncc2c(/C=C/C(=O)N3CCC(OC)CC3)nn(CC3CCCCC3)c2n1", "target or system": "FLO-1", "assay": "cell growth or viability, resazurin", "setting": "5 days", "measurement": "EC50", "result": "7.15 µM"}
{"SMILES": "O=C(/C=C/c1cn(Cc2cn(-c3ccnc4cc(Cl)ccc34)nn2)c2ccccc12)c1ccc(F)cc1", "target or system": "Plasmodium falciparum", "assay": "parasite growth, SYBR Green", "system": "3D7", "setting": "10 µM, blood stage", "measurement": "inhibition", "result": "47.1%"}
{"SMILES": "COC(=O)/C=C/c1nn(CC2CCCC2)c2ncnc(N)c12", "target or system": "FLO-1", "assay": "cell growth or viability, resazurin", "setting": "5 days", "measurement": "EC50", "result": "> 30 µM"}
{"SMILES": "Cn1cc2c3c1C(=O)C(NCCc1ccc(O)cc1)=CC3=[N+](C)CC2", "target or system": "Plasmodium falciparum", "assay": "parasite growth, SYBR Green", "system": "DD2", "setting": "blood stage", "measurement": "IC50", "result": "0.0484 µM"}
{"SMILES": "CCN(CC)CCCC(C)Nc1ccnc2cc(Cl)ccc12 (stereo not drawn)", "target or system": "Plasmodium falciparum", "assay": "parasite growth, SYBR Green", "system": "3D7", "setting": "25 nM, blood stage", "measurement": "inhibition", "result": "52.5%"}
{"SMILES": "O=C(NO)c1ccc(CNc2nc3cccc(-c4ccc5c(c4)OCO5)n3n2)cc1", "target or system": "COLO 205", "assay": "cell growth or viability, SRB", "measurement": "GI50", "result": "0.63 µM"}
{"SMILES": "O=C(/C=C/c1cn(Cc2cn(-c3ccnc4cc(Cl)ccc34)nn2)c2ccccc12)c1ccc([N+](=O)[O-])cc1", "target or system": "Plasmodium falciparum", "assay": "parasite growth, SYBR Green", "system": "3D7", "setting": "5 µM, blood stage", "measurement": "inhibition", "result": "3.86%"}
{"SMILES": "CNc1ncc2c(/C=C/C(=O)N3CCCC(OC)C3)nn(Cc3cccc(C)c3)c2n1 (stereo not drawn)", "target or system": "FLO-1", "assay": "cell growth or viability, resazurin", "setting": "5 days", "measurement": "EC50", "result": "13.8 µM"}
{"SMILES": "COc1cccc(C(=O)/C=C/c2cn(Cc3cn(-c4ccnc5cc(Cl)ccc45)nn3)c3ccccc23)c1", "target or system": "Plasmodium falciparum", "assay": "parasite growth, SYBR Green", "system": "3D7", "setting": "5 µM, blood stage", "measurement": "inhibition", "result": "2.88%"}
{"SMILES": "CNc1ncc2c(/C=C/C(=O)N3CCC(OC)CC3)nn(CC3CCCO3)c2n1 (stereo not drawn)", "target or system": "FLO-1", "assay": "cell growth or viability, resazurin", "setting": "5 days", "measurement": "EC50", "result": "> 30 µM"}
